The text below walks through data of paper PMC12401638 (Drug Testing and Analysis, 2025).

Where two headings read alike, the source gives them in different places.

In data set [1] the target is T1, CB2 (Homo sapiens, UniProt P34972). To be noted: [35S]GTPγS, cAMP and βarr2 recruitment assay; cited from earlier work. (GTPγS is a poorly hydrolysed GTP analogue; its binding reports G protein activation.)
Data set [2] addresses T1, CB2. Put plainly: cell-based. In kind it is cell-based.
Data set [3] deals with CB1 (Homo sapiens, UniProt P21554). Put plainly: cell-based. In kind it is cell-based.
CB1, sequence (P21554 whole entry): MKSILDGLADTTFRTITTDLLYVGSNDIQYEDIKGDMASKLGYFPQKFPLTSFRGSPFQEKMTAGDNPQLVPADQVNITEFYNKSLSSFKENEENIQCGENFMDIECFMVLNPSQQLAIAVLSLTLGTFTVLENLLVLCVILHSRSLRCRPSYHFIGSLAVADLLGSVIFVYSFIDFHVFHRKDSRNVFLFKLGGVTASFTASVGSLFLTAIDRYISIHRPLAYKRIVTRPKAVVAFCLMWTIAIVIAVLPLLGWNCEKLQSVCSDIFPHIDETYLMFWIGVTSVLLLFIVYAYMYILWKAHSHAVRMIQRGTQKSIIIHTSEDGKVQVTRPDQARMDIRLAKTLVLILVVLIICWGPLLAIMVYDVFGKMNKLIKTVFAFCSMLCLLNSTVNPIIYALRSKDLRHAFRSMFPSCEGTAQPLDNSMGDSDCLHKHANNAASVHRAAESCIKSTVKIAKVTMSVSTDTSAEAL
CB1, sequence (P32121 whole entry partner): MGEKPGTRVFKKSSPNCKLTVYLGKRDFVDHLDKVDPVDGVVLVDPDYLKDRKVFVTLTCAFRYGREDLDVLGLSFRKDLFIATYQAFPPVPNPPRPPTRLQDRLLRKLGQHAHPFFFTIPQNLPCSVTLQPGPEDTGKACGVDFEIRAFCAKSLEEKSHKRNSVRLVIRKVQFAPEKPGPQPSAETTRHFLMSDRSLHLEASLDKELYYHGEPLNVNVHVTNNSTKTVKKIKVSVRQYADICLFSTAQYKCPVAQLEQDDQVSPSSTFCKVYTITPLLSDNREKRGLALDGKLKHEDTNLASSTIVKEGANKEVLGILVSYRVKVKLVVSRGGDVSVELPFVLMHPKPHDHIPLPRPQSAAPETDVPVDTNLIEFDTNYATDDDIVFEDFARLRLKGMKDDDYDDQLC
Data set [4] deals with neuropathic pain. To be noted: mouse model for neuropathic pain; cited from earlier work.
A short description of data set [5]: Metabolite identification by human liver microsome incubation and LC-QTOF-MS. In kind it is in vitro ADME. Particulars: HLM incubation 37°C, 2 h. The essentials: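 Pooled human liver microsomes (50 donors, 20 mg/mL stock) with NADPH (10 mM stock) in 100 mM phosphate buffer, pH 7.4, 10 mM MgCl2. Controls: buffer only, and buffer plus NADPH without microsomes. Microsomal samples run in duplicate. Incubated 2 h at 37°C, quenched with acetonitrile, centrifuged, supernatant partly dried and filtered. Analysed by LC-QTOF-MS with an ammonium formate (10 mM, pH 3) / MeOH:ACN gradient.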
In general terms: Liver microsomes are a subcellular fraction often used to study metabolism.

The subject of data set [6] is both cannabinoid receptors. To be noted: cited from earlier work.

T1 sequence (P34972 whole entry): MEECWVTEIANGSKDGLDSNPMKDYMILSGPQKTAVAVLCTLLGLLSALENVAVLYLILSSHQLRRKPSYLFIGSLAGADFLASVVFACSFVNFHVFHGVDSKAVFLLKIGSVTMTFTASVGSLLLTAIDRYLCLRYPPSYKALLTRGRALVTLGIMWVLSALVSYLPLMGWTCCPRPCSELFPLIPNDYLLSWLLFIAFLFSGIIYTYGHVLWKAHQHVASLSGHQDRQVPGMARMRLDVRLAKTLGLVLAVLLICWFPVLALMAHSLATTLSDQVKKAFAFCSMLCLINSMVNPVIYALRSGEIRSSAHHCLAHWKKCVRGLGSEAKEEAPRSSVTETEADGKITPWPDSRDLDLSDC
T1 sequence (P32121 whole entry partner): as the sequence (P32121 whole entry partner) above

Consider `Cc1c(Br)cn(Cc2ccc(F)cc2)c(=O)c1NC(=O)C1CCCCCC1` [C2, N‐(5‐bromo‐1‐(4‐fluorobenzyl)‐4‐methyl‐2‐oxo‐1,2‐dihydropyridin‐3‐yl)cycloheptanecarboxamide], for which the “activation potential at CB2” value in data set [1] is given as “(very) limited activation potential”. The “CB2 receptor activation potential compared with CH-FUBBMPDORA” value in data set [2] is “almost identical and equally weak”. In addition, in data set [3], the “CB1 activity compared with CH-FUBBMPDORA” value was “more active than CH‐FUBBMPDORA”. Besides, the antinociceptive activity entry in data set [4] was “displayed antinociceptive activity”.

As for `CCCCCn1cc(C(=O)c2cccc3ccccc23)c2ccccc21` [JWH‐018], the “E max (%) (95% CI), CB2, relative to CP55,940 (100%)” value in data set [2] is listed as 63.2 (55.8–70.9) %. The EC50 in data set [2] (read-out: EC 50 (nM) (95% CI), CB2) stood at 4.36 nM; in data set [3] (read-out: EC 50 (nM) (95% CI), CB1) it was 14.3 nM. Also, the “E max (%) (95% CI), CB1, relative to CP55,940 (100%)” value in data set [3] is 378 (348–409) %.

Consider `Cc1c(Br)cn(Cc2ccc(F)cc2)c(=O)c1NC(=O)C1CCCCC1` [CH‐FUBBMPDORA, N‐[5‐bromo‐1‐(4‐fluorobenzyl)‐4‐methyl‐2‐oxo‐1,2‐dihydropyridin‐3‐yl)cyclohexanecarboxamide], for which the EC50 came to 4270 nM in data set [2] and 3780 nM in data set [3]. Moreover, the “number of metabolites identified” value in data set [5] is recorded as “Four”. Further, in data set [5] (with NADPH), the “Area (LC-QTOF-MS peak area)” value is on record as 5.68e + 05.

In the case of `Cc1c(Br)cn(Cc2ccc(F)cc2)c(=O)c1C(=O)NC1CCCCCC1` [B2, 5‐bromo‐N‐cycloheptyl‐1‐(4‐fluorobenzyl)‐4‐methyl‐2‐oxo‐1,2‐dihydropyridine‐3‐carboxamide], the “activity and affinity at both cannabinoid receptors” value in data set [6] is “nanomolar activity and affinity”.
